Key:
[1] = Relative binding affinity for rat Opioid receptor mu 1 and human Opioid receptor kappa 1
[2] = molecular target: T1, Delta-type opioid receptor (Rattus norvegicus, UniProt P33533); experiment: Agonist activity against Opioid receptor delta 1 expressed in C6 cells in [35S]-GTP-gamma S assay; No stimulation up to 10000 nM; format: functional, cell-based
[3] = molecular target: T2, Kappa-type opioid receptor (Homo sapiens, UniProt P41145); experiment: Inhibition of [3H]diprenorphine binding to human opioid receptor kappa 1 expressed in CHO cells; format: cell-based
T2 sequence (P41145 whole entry): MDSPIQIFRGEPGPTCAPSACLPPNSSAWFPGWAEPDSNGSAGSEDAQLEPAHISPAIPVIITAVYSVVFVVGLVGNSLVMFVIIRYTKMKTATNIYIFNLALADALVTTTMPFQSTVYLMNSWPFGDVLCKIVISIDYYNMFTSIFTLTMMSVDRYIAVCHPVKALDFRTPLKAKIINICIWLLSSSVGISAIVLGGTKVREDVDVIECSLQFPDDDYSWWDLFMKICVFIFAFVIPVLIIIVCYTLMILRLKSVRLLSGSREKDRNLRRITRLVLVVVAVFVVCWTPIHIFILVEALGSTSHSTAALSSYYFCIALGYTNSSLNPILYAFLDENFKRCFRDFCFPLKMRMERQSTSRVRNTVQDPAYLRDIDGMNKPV
Outline: (§1)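 Competition binding with [3H]diprenorphine on rat MOR or DOR expressed in C6 cells and human KOR in CHO cells. Mean of three experiments, each in duplicate.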

[4] = molecular target: Mu-type opioid receptor (Rattus norvegicus) (UniProt P33535); experiment: Stimulation of [35S]-GTP-gamma S binding to Opioid receptor mu 1 expressed in C6 cells; format: functional, cell-based
Chain of Mu-type opioid receptor (Rattus norvegicus) (P33535 whole entry): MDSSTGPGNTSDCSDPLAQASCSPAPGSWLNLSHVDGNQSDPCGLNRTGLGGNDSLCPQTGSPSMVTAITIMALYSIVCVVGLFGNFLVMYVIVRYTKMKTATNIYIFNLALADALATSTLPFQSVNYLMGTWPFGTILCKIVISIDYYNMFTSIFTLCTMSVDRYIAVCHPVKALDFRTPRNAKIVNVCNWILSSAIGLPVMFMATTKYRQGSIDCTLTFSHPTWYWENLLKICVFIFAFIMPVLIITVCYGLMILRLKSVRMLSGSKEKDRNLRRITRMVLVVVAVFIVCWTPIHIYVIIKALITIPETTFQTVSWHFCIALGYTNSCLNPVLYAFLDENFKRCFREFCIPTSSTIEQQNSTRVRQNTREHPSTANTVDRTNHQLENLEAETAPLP

Mus musculus [5] = experiment: In vivo effective concentration for agonist activity in mouse tail withdrawal assay for antinociception after 1 hr of pre treatment with U-69,593 icv administration (10 nmol); format: functional, organism-based
Outline: (§2)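 Mouse warm-water tail withdrawal, water at 50 °C. Agonist U69593 given sc, and its dose-response EC50 (mg/kg) determined. Pretreatment 1, 3, 18, 24 or 48 h before, sc at 10 or 32 mg/kg; or icv 10 nmol at 1, 24, 48 or 168 h before. Vehicle control at −1 h. Fold shift and its significance reported.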

[6] = molecular target: T2, Kappa-type opioid receptor; experiment: Agonist activity against human Opioid receptor kappa 1 expressed in CHO cells in [35S]-GTP-gamma S binding assay; format: functional, cell-based
Mus musculus [7] = experiment: In vivo effective concentration for agonist activity in mouse tail withdrawal assay for antinociception after 168h of pre treatment with U-69,593 icv administration (10 nmol); format: functional, organism-based; outline: as §2
Mus musculus [8] = experiment: In vivo effective concentration for agonist activity in mouse tail withdrawal assay for antinociception after 24 hr of pre treatment with U-69,593 sc administration (32 mg/kg); format: functional, organism-based; outline: as §2
Mu-type opioid receptor [9] = molecular target: T3, Mu-type opioid receptor (Rattus norvegicus, UniProt P33535); experiment: Agonist activity against rat Opioid receptor mu 1 expressed in C6 cells in [35S]-GTP-gamma S binding assay; format: functional, cell-based
T3 sequence (P33535 whole entry): as above

Mus musculus [10] = experiment: In vivo effective concentration for agonist activity in mouse tail withdrawal assay for antinociception after 24 hr of pre treatment with U-69,593 sc administration (10 mg/kg); format: functional, organism-based; outline: as §2
Mus musculus [11] = experiment: In vivo effective concentration for agonist activity in mouse tail withdrawal assay for antinociception after 48 hr of pre treatment with U-69,593 sc administration (10 mg/kg); format: functional, organism-based; outline: as §2
Mus musculus [12] = experiment: In vivo effective concentration for agonist activity in mouse tail withdrawal assay for antinociception after 1 hr of pre treatment with U-69,593 sc administration (10 mg/kg); format: functional, organism-based; outline: as §2
Mus musculus [13] = experiment: In vivo effective concentration for agonist activity in mouse tail withdrawal assay for antinociception after 3h of pre treatment with U-69,593 sc administration (10 mg/kg); format: functional, organism-based; outline: as §2
[14] = molecular target: T2, Kappa-type opioid receptor; experiment: Stimulation of [35S]-GTP-gamma S binding to Opioid receptor kappa 1 expressed in […] cells; format: functional, cell-based
[15] = molecular target: Delta-type opioid receptor (Rattus norvegicus) (UniProt P33533); experiment: Antagonistic activity against rat opioid receptor delta 1 expressed in C6 cells in [35S]GTP gamma S assay; format: functional, cell-based
Chain of Delta-type opioid receptor (Rattus norvegicus) (P33533 whole entry): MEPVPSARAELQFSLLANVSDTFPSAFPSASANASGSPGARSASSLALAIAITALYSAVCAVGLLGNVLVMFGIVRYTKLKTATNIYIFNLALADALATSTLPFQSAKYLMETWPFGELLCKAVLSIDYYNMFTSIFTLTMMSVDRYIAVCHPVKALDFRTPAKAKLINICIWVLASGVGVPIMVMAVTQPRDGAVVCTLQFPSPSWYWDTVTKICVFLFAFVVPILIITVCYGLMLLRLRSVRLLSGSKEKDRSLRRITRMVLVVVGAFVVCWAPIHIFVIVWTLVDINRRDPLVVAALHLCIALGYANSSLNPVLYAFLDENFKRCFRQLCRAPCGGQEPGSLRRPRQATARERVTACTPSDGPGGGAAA
Outline: (§3)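 Antagonism in [35S]GTPγS binding on membranes: rat MOR/DOR in C6 cells, human KOR in CHO cells. Agonist dose-response curves run with and without test ligand: DAMGO (MOR), SNC80 (DOR), U69593 (KOR). Ke = [antagonist]/(dose-ratio − 1), ± SEM. Three separate experiments.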

Mus musculus [16] = experiment: In vivo effective concentration for agonist activity in mouse tail withdrawal assay for antinociception after 18 h of pre treatment with U-69,593 sc administration (10 mg/kg); format: functional, organism-based; outline: as §2
[17] = Relative binding affinity for rat Opioid receptor delta 1 and human Opioid receptor kappa 1
Mus musculus [18] = experiment: In vivo effective concentration for agonist activity in mouse tail withdrawal assay for antinociception after 24 hr of pre treatment with U-69,593 icv administration (10 nmol); format: functional, organism-based; outline: as §2
[19] = molecular target: Mu-type opioid receptor (Rattus norvegicus) (UniProt P33535); experiment: Antagonistic activity against rat opioid receptor mu 1 expressed in C6 cells in [35S]GTP gamma S assay; format: functional, cell-based; outline: as §3
Mu-type opioid receptor [20] = molecular target: T3, Mu-type opioid receptor; experiment: Inhibition of [3H]diprenorphine binding to rat Opioid receptor mu 1 expressed in C6 cells; format: cell-based; outline: as §1
[21] = molecular target: T2, Kappa-type opioid receptor; experiment: Antagonistic activity against human opioid receptor kappa 1 expressed in CHO cells in [35S]GTP gamma S assay; format: functional, cell-based; outline: as §3
[22] = molecular target: T1, Delta-type opioid receptor; experiment: Inhibition of [3H]diprenorphine binding to rat Opioid receptor delta 1 expressed in C6 cells; format: cell-based; outline: as §1
Mus musculus [23] = experiment: In vivo effective concentration for agonist activity in mouse tail withdrawal assay for antinociception after 48 hr of pre treatment with U-69,593 icv administration (10 nmol); format: functional, organism-based; outline: as §2
[24] = molecular target: T2, Kappa-type opioid receptor; experiment: Agonist activity against Opioid receptor kappa 1 expressed in CHO cells in [35S]-GTP-gamma S assay; No stimulation up to 10000 nM; format: functional, cell-based
Mu-type opioid receptor [25] = molecular target: T3, Mu-type opioid receptor; experiment: Agonist activity against Opioid receptor mu 1 expressed in C6 cells in [35S]-GTP-gamma S assay; No stimulation up to 10000 nM; format: functional, cell-based

T1 sequence (P33533 whole entry): as above

SMILES | Ratio [1] | EC50 [2] | Ki [3] | Stimulation [4] | EC50 (Mus musculus [8]) | EC50 (Mu-type opioid receptor [9]) | Ke [15] | Ratio [17] | EC50 (Mus musculus [18]) | Ke [19] | Ki (Mu-type opioid receptor [20]) | Ke [21] | Ki [22] | EC50 [24] | other results
Oc1ccc2c3c1O[C@H]1c4c(c5c(n4Cc4ccccc4)[C@@H]4Oc6c(O)ccc7c6[C@@]46CCN(CC4CC4)[C@H](C7)[C@]6(O)C5)C[C@@]4(O)[C@@H](C2)N(CC2CC2)CC[C@]314 | 14 | Not Active | 0.7 nM | 38% | 5.7 mh/kg | 187 nM | 13.3 nM | 12 | 26.3 mh/kg | 25.5 nM | 10 nM | 0.26 nM | 8.6 nM |  | EC50 (Mus musculus [5]): 49.1 mh/kg; EC50 [6]: 1910 nM; EC50 (Mus musculus [7]): 37 mh/kg; EC50 (Mus musculus [10]): 4.4 mg/kg; EC50 (Mus musculus [11]): 9.9 mh/kg; EC50 (Mus musculus [12]): 2 mg/kg; EC50 (Mus musculus [13]): 2.1 mg/kg; Stimulation [14]: 29%; EC50 (Mus musculus [16]): 9 mg/kg; EC50 (Mus musculus [23]): 74.2 mh/kg
CN1CC[C@]23c4c5ccc(O)c4O[C@H]2c2[nH]c4c(c2C[C@@]3(O)[C@H]1C5)C[C@@]1(O)[C@H]2Cc3ccc(O)c5c3[C@@]1(CCN2C)[C@H]4O5 | 8 | Not Active | 7.7 nM | 66% |  | 1390 nM |  | 13 |  |  | 63.6 nM | 27 nM | 98.2 nM | Not Active | 
Oc1ccc2c3c1O[C@H]1c4[nH]c5c(c4C[C@@]4(O)[C@@H](C2)N(CC2CC2)CC[C@]314)C[C@@]1(O)[C@H]2Cc3ccc(O)c4c3[C@@]1(CCN2CC1CC1)[C@H]5O4 [NORBINALTORPHIMINE] |  | Not Active |  |  | 22.7 mg/kg |  | 5.17 nM |  | 31.8 mg/kg | 2.38 nM |  | 0.11 nM | 5.8 nM | Not Active | EC50 (Mu-type opioid receptor [25]): Not Active
C[C@H]1c2c(c3c(n2Cc2ccccc2)[C@@H]2Oc4c(O)ccc5c4[C@@]24CCN(C)[C@H](C5)[C@]4(O)C3)CC2(O)[C@H]3Cc4ccc(O)c(O)c4[C@@]12CCN3C (stereo partly specified) | 0.3 |  |  | 54% |  |  |  | 8 |  |  |  | 311 nM |  |  | 
